In brackets after ≈: the same amount, converted by molar mass. *1 amine or outer side, *2 acyl side, *3 side chain or, on linkers, in order; H or OH if unused. Where a SMILES comes first, the peptide text is derived from it. Bridges are numbered along the chain shown (N, C = ends). [ ]: non-standard residue; d: D form. The star is where a group is joined. hTyr(3S-OH,4S-OH,3'-OSO3H) = N[C@H](C(=O)O)[C@H](O)[C@@H](O)c1ccc(O)c(OS(=O)(=O)O)c1; Orn(4R-OH,5R-OH) = O=C([C@H](C[C@@H](O)[C@@H](O)N[*:3])N[*:1])[*:2]; Pro(3S-OH,4S-Me) = C[C@H]1CN[C@H](C(=O)O)[C@H]1O; X1 = CCCCCOc1ccc(-c2cc(-c3ccc(C(=O)*)cc3)no2)cc1; Gln(3R-OH) = NC(=O)C[C@@H](O)[C@H](N)C(=O)O; Hyp = O=C(O)[C@@H]1C[C@@H](O)CN1
Legend:
Nakaseomyces glabratus [1] = test: Fungistatic activity against Candida glabrata isolate 33616 infected in ICR/Swiss neutropenic mouse after 24 hrs; format: functional
In short: (§1)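 Neutropenic female ICR/Swiss mice received cyclophosphamide sc at 150 mg/kg on day −4, 100 mg/kg on day −1 and 100 mg/kg on day +2. Mice were infected iv via the tail vein, and ip micafungin in 0.15 M NaCl started 2 h later. Six dose levels from 0.078 to 80 mg/kg/24 h were given q24h for 4 days, 3 mice per dose. Kidney CFU were counted at 96 h. The static dose was derived from a sigmoid Emax (Hill) fit.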

[2] = Cmax in Candida infected ICR/Swiss neutropenic mouse at 80 mg/kg, ip; format: ADME, organism-based; parameters: dose 80 mg/kg, route intraperitoneal; conditions: in vivo
In short: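 Single intraperitoneal micafungin doses (80, 20, 5 mg/kg in 0.2 ml, 0.15 M NaCl) given to infected neutropenic mice. Serum was taken from 3 mice per time point at 1, 2, 4, 6, 8, 12, 24 and 48 h. Drug was measured by microbiologic assay with C. albicans K1 (LLOQ 0.12 μg/ml). Noncompartmental analysis; half-life by nonlinear least squares; AUC by trapezoidal rule.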

[3] = Ratio of AUC in ICR/Swiss neutropenic mouse at static dose of 2.84 mg/kg, ip after 24 hrs to MIC for Candida albicans isolate K1; format: functional; conditions: route intraperitoneal
[4] = Ratio of fAUC in ICR/Swiss neutropenic mouse at 1-Log kill dose of 3.77 mg/kg, ip after 24 hrs to MIC for Candida glabrata isolate 35315; format: functional; conditions: route intraperitoneal
Nakaseomyces glabratus [5] = test: Antifungal activity against Candida glabrata isolate 5376 infected in ICR/Swiss neutropenic mouse assessed as dose required for 1-log kill after 24 hrs; format: functional
In short: (§2)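 Neutropenic mice (cyclophosphamide sc 150 mg/kg day −4, 100 mg/kg day −1 and +2) infected iv by tail vein 2 h before therapy. Micafungin given ip every 24 h for 4 days at six fourfold-spaced dose levels, 0.078–80 mg/kg/24 h, 3 mice per group. Kidney CFU read at 96 h. Hill-model fit; dose giving 1 log10 below start-of-therapy burden.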

[6] = Ratio of AUC in ICR/Swiss neutropenic mouse at 1-Log kill dose of 4.26 mg/kg, ip after 24 hrs to MIC for Candida glabrata isolate 34341; format: functional; conditions: route intraperitoneal
Nakaseomyces glabratus [7] = test: Antifungal activity against Candida glabrata isolate 33609 infected in ICR/Swiss neutropenic mouse assessed as dose required for 1-log kill after 24 hrs; format: functional; in short: as §2
[8] = Ratio of fAUC in ICR/Swiss neutropenic mouse at static dose of 2.84 mg/kg, ip after 24 hrs to MIC for Candida albicans isolate K1; format: functional; conditions: route intraperitoneal
[9] = Ratio of AUC in ICR/Swiss neutropenic mouse at static dose of 2.18 mg/kg, ip after 24 hrs to MIC for Candida glabrata isolate 34341; format: functional; conditions: route intraperitoneal
Nakaseomyces glabratus [10] = test: Antifungal activity against Candida glabrata isolate 33616 by CLSI method; format: functional
In short: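 Broth microdilution per CLSI M27-A2. The MIC was read at partial inhibition (M1) and at complete inhibition (M2) against the drug-free control. Done in duplicate on four separate occasions and reported as the mean.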

[11] = Ratio of fAUC in ICR/Swiss neutropenic mouse at 1-Log kill dose of 6.70 mg/kg, ip after 24 hrs to MIC for Candida glabrata isolate 570; format: functional; conditions: dose 6.7 mg/kg; route intraperitoneal
[12] = Ratio of AUC in ICR/Swiss neutropenic mouse at 1-Log kill dose of 10.4 mg/kg, ip after 24 hrs to MIC for Candida albicans isolate 98-210; format: functional; conditions: route intraperitoneal
[13] = Ratio of AUC in ICR/Swiss neutropenic mouse at 1-Log kill dose of 20.6 mg/kg, ip after 24 hrs to MIC for Candida glabrata isolate 37661; format: functional; conditions: route intraperitoneal
Nakaseomyces glabratus [14] = test: Antifungal activity against Candida glabrata isolate 34341 infected in ICR/Swiss neutropenic mouse assessed as dose required for 1-log kill after 24 hrs; format: functional; in short: as §2
[15] = Ratio of fAUC in ICR/Swiss neutropenic mouse at static dose of 1.98 mg/kg, ip after 24 hrs to MIC for Candida albicans isolate 580; format: functional; conditions: route intraperitoneal
[16] = Ratio of AUC in ICR/Swiss neutropenic mouse at static dose of 1.80 mg/kg, ip after 24 hrs to MIC for Candida glabrata isolate 5592; format: functional; conditions: dose 1.8 mg/kg; route intraperitoneal
Nakaseomyces glabratus [17] = test: Antifungal activity against Candida glabrata isolate 32930 infected in ICR/Swiss neutropenic mouse assessed as dose required for 1-log kill after 24 hrs; format: functional; in short: as §2
[18] = Ratio of fAUC in ICR/Swiss neutropenic mouse at 1-Log kill dose of 2.36 mg/kg, ip after 24 hrs to MIC for Candida albicans isolate 580; format: functional; conditions: route intraperitoneal
Nakaseomyces glabratus [19] = test: Fungistatic activity against Candida glabrata isolate 5376 infected in ICR/Swiss neutropenic mouse after 24 hrs; format: functional; in short: as §1
[20] = Ratio of fAUC in ICR/Swiss neutropenic mouse at static dose of 1.34 mg/kg, ip after 24 hrs to MIC for Candida glabrata isolate 513; format: functional; conditions: route intraperitoneal
[21] = Ratio of AUC in ICR/Swiss neutropenic mouse at static dose of 9.25 mg/kg, ip after 24 hrs to MIC for Candida glabrata isolate 37661; format: functional; conditions: route intraperitoneal
[22] = Ratio of AUC in ICR/Swiss neutropenic mouse at static dose of 2.4 mg/kg, ip after 24 hrs to MIC for Candida glabrata isolate 35315; format: functional; conditions: route intraperitoneal
[23] = Ratio of AUC in ICR/Swiss neutropenic mouse at 1-Log kill dose of 3.77 mg/kg, ip after 24 hrs to MIC for Candida glabrata isolate 35315; format: functional; conditions: route intraperitoneal
Nakaseomyces glabratus [24] = test: Antifungal activity against Candida glabrata isolate 570 infected in ICR/Swiss neutropenic mouse assessed as dose required for 1-log kill after 24 hrs; format: functional; in short: as §2
Homo sapiens = organism: Homo sapiens; test: fAUC in healthy human at 100 mg/day; format: ADME, organism-based; conditions: in vivo
[25] = Ratio of fAUC in ICR/Swiss neutropenic mouse at 1-Log kill dose of 7.89 mg/kg, ip after 24 hrs to MIC for Candida glabrata isolate 33616; format: functional; conditions: route intraperitoneal
[26] = Ratio of AUC in ICR/Swiss neutropenic mouse at static dose of 3.88 mg/kg, ip after 24 hrs to MIC for Candida glabrata isolate 33616; format: functional; conditions: route intraperitoneal
[27] = Ratio of AUC in ICR/Swiss neutropenic mouse at 1-Log kill dose of 5.46 mg/kg, ip after 24 hrs to MIC for Candida glabrata isolate 5592; format: functional; conditions: route intraperitoneal
Candida albicans [28] = test: Antifungal activity against Candida albicans isolate 98-17 by CLSI method; format: functional
In short: (§3)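 Broth microdilution MIC per CLSI M27-A2. Two endpoints were read against the drug-free control well: partial inhibition (M1, CLSI recommended) and complete inhibition (M2). Tests were run in duplicate on four separate occasions, and the value is the mean.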

Candida albicans [29] = test: Antifungal activity against Candida albicans isolate 580 by CLSI method; format: functional; in short: as §3
Nakaseomyces glabratus [30] = test: Fungistatic activity against Candida glabrata isolate 513 infected in ICR/Swiss neutropenic mouse after 24 hrs; format: functional; in short: as §1
[31] = Ratio of AUC in ICR/Swiss neutropenic mouse at 1-Log kill dose of 4.08 mg/kg, ip after 24 hrs to MIC for Candida albicans isolate K1; format: functional; conditions: route intraperitoneal

CCCCCOc1ccc(-c2cc(-c3ccc(C(=O)N[C@H]4C[C@@H](O)[C@@H](O)NC(=O)[C@@H]5[C@@H](O)[C@@H](C)CN5C(=O)[C@H]([C@H](O)CC(N)=O)NC(=O)[C@H]([C@H](O)[C@@H](O)c5ccc(O)c(OS(=O)(=O)O)c5)NC(=O)[C@@H]5C[C@@H](O)CN5C(=O)[C@H]([C@@H](C)O)NC4=O)cc3)no2)cc1 [MICAFUNGIN] (X1-[Orn(4R-OH,5R-OH)]T[Hyp][hTyr(3S-OH,4S-OH,3'-OSO3H)][Gln(3R-OH)][Pro(3S-OH,4S-Me)]; lactam 1-C)
Activity (Nakaseomyces glabratus [1]): 3.88 mg/kg
Cmax [2]: 53 µg/mL
RatioAUC/MIC [3]: 5200
fAUC/MIC [4]: 4.33
Activity (Nakaseomyces glabratus [5]): 2 mg/kg
RatioAUC/MIC [6]: 1960
Activity (Nakaseomyces glabratus [7]): 1.4 mg/kg
fAUC/MIC [8]: 13
RatioAUC/MIC [9]: 1003
MIC (Nakaseomyces glabratus [10]): 0.5 µg/mL (≈ 0.394 µM)
MIC50 (Nakaseomyces glabratus [10]): 0.25 µg/mL (≈ 0.197 µM)
fAUC/MIC [11]: 30.2
RatioAUC/MIC [12]: 18400
RatioAUC/MIC [13]: 2080
Activity (Nakaseomyces glabratus [14]): 4.26 mg/kg
fAUC/MIC [15]: 19.6
RatioAUC/MIC [16]: 3333
Activity (Nakaseomyces glabratus [17]): 1.69 mg/kg
fAUC/MIC [18]: 4.21
Activity (Nakaseomyces glabratus [19]): 0.9 mg/kg
fAUC/MIC [20]: 6.2
RatioAUC/MIC [21]: 984
RatioAUC/MIC [22]: 1103
RatioAUC/MIC [23]: 1733
Activity (Nakaseomyces glabratus [24]): 6.7 mg/kg
fAUC (Homo sapiens): 320 ng·h/mL
fAUC/MIC [25]: 2.2
RatioAUC/MIC [26]: 428
RatioAUC/MIC [27]: 10000
MIC (Candida albicans [28]): 0.06 µg/mL (≈ 0.0472 µM)
MIC50 (Candida albicans [28]): 0.03 µg/mL (≈ 0.0236 µM)
MIC (Candida albicans [29]): 0.016 µg/mL (≈ 0.0126 µM)
MIC50 (Candida albicans [29]): 0.008 µg/mL (≈ 0.0063 µM)
Activity (Nakaseomyces glabratus [30]): 1.34 mg/kg
RatioAUC/MIC [31]: 7533
